# ChEMBL document CHEMBL5042476, “Structure-Based Design and Development of Chemical Probes Targeting Putative MOR-CCR5 Heterodimers to Inhibit Opioid Exacerbated HIV-1 Infectivity” (J Med Chem, 2021)
# Active and inactive are the calls of the source. The rule behind the calls is not given here.
# Key:
# Mu-type opioid receptor [1] = molecular target: T1, Mu-type opioid receptor (Mus musculus, UniProt P42866); test: Antagonist activity at mouse MOR expressed in CHO cells assessed as inhibition of DAMGO-induced calcium mobilization preincubated for 60 mins measured after 15 mins by calcium mobilization assay; assay type: functional, cell-based
# Summary of the method: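 mMOR-CHO cells transfected with Gα for 4 h, plated and cultured 24 h. Triplicates; IC50 by nonlinear regression.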
# Mu-type opioid receptor [2] = molecular target: T1, Mu-type opioid receptor; test: Displacement of [3H]-naloxone from mouse MOR expressed in CHO cells incubated for 1.5 hrs by competitive radioligand binding assay; assay type: cell-based
# Summary of the method: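 Mouse MOR CHO membranes (30 μg) with [3H]naloxone and test compound in TME buffer (50 mM Tris, 3 mM MgCl2, 0.2 mM EGTA, pH 7.4), 1.5 h at 30 °C, then filtered. IC50 converted to Ki by Cheng–Prusoff.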
# [3] = molecular target: Mu-type opioid receptor (Mus musculus) (UniProt P42866); test: Agonist activity at mouse MOR expressed in CHO cell membranes assessed as stimulation of [35S]-GTPgammaS binding measured after 1 hr by scintillation counting analysis relative to DAMGO; assay type: functional; conditions: Cell membrane
# [4] = molecular target: T2, C-C chemokine receptor type 5 (Homo sapiens, UniProt P51681); test: Antagonist activity at CCR5 (unknown origin) expressed in HOS cells co-expressing Gqi-5 assessed as inhibition CCL5-stimulated Ca2+ mobilization by calcium mobilization assay; assay type: functional, cell-based
# Summary of the method: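 HOS-CCR5 cells transfected with Gqi5, used 48 h post-transfection and loaded with Fluo4-AM for 45 min. Compound preincubated 15 min, then CCL5 (20 μL of 200 nM) added after 16 s of reading.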
# Target sequence in this assay (P51681 whole entry): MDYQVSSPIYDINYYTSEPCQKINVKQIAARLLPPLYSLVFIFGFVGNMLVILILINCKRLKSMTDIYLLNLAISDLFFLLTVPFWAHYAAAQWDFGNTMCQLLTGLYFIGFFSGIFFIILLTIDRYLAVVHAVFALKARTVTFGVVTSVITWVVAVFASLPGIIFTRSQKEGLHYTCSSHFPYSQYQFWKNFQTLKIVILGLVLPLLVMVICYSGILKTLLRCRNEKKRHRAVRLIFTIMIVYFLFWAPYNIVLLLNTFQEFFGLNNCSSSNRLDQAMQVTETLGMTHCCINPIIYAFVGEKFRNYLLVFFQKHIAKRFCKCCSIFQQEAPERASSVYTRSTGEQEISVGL
# [5] = Cytotoxicity against human GHOST CCR5 cells assessed as reduction in cell viability measured after 6 days by XTT assay; assay type: toxicity, cell-based; conditions: time 6 day, read-out: TC50
# Summary of the method: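 GHOST CCR5 cells treated in triplicate at the same 6 concentrations without virus, 6 days at 37 °C. XTT/PMS added for 4 h at 37 °C and absorbance read at 450 nm (650 nm reference).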
# [6] = molecular target: T2, C-C chemokine receptor type 5; test: (§1) Inhibition of CCR5-mediated Luc-expressing HIV1 BaL Env-pseudotype virus infection in PHA-stimulated CCR5 expressing leukocytes containing human PBMC assessed as inhibition of viral entry in presence of 10 nM morphine by measuring luminescence at 100 nM pretreated for 1 hr before infection measured after 2 days of infection; assay type: cell-based; conditions: filed as antagonist
# Summary of the method: (§2)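 Compound 100 nM added 1 h before infection with BaL Env-pseudotyped luciferase virus (50 pg p24/10^6 cells) in 24-well plates. Lysate luciferase measured; RLU normalized to infected untreated cells.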
# Target sequence in this assay (P51681 whole entry, looked up): as the sequence (P51681 whole entry) above
# [7] = Therapeutic index, ratio of TC50 for human GHOST CCR5 cells to EC50 for inhibition of CCR5-mediated HIV-1 Bal entry in human GHOST CCR5 cells; assay type: toxicity, cell-based; conditions: read-out: TI
# Summary of the method: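 GHOST-CCR5 cells plated at 1×10^4/well, cultured 24 h, then compounds at 6 concentrations (0.001–100 μM) in triplicate. Efficacy plates got HIV-1 BaL at a predetermined titer; 6 days at 37 °C. Supernatant RT activity measured by tritiated TTP incorporation on poly rA/oligo dT gives EC50. […] TI = TC50/EC50.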
# [8] = molecular target: T2, C-C chemokine receptor type 5; test: Agonist activity at CCR5 (unknown origin) expressed in HOS cells co-expressing Gqi-5 assessed as stimulation of Ca2+ mobilization by calcium mobilization assay; assay type: functional, cell-based
# Summary of the method: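 HOS-CCR5 cells transiently transfected with Gqi5, used 48 h later. Fluo4-AM loaded 45 min, compounds added, plate read 120 s at ex494/em516. Agonist arm: compound response recorded against CCL5 under the same conditions.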
# Target sequence in this assay (P51681 whole entry, looked up): as the sequence (P51681 whole entry) above
# [9] = molecular target: T2, C-C chemokine receptor type 5; test: Inhibition of CCR5-mediated Luc-expressing HIV1 BaL Env-pseudotype virus infection in CCR5 expressing leukocytes containing human PBMC assessed as inhibition of viral entry by measuring luminescence pretreated for 1 hr before infection measured after 2 days of infection; assay type: cell-based; conditions: filed as antagonist
# Summary of the method: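 […] donor PBMCs, 2×10^5/well, in RPMI with 20 U/mL IL-2. Compound added 1 h before infection with BaL Env-pseudotyped luciferase virus (1.5 ng p24/well) and kept in culture. Luminescence read after 2 days.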
# Target sequence in this assay (P51681 whole entry, looked up): as the sequence (P51681 whole entry) above
# Mu-type opioid receptor [10] = molecular target: T1, Mu-type opioid receptor; test: Agonist activity at mouse MOR expressed in CHO cells coexpressing Gqi5 assessed as inhibition of DAMGO-induced calcium mobilization preincubated for 60 mins measured after 15 mins by calcium mobilization assay; assay type: functional, cell-based
# Summary of the method: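 CHO cells stably expressing mouse MOR, transfected with Gαq15 for 4 h, plated 10,000 cells/well and cultured 24 h. […] Calcium fluorescence read ex494/em516. Triplicate per concentration; IC50 by nonlinear regression.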
# [11] = molecular target: T2, C-C chemokine receptor type 5; test: Inhibition of CCR5-mediated Luc-expressing HIV1 BaL Env-pseudotype virus infection in PHA-stimulated CCR5 expressing leukocytes containing human PBMC assessed as inhibition of viral entry by measuring luminescence at 100 nM pretreated for 1 hr before infection measured after 2 days of infection; assay type: cell-based; summary of the method: as §2
# Target sequence in this assay (P51681 whole entry, looked up): as the sequence (P51681 whole entry) above
# [12] = molecular target: T2, C-C chemokine receptor type 5; test: as §1, with “[…]” for “morphine”; assay type: cell-based; conditions: filed as antagonist; summary of the method: as §2
# Target sequence in this assay (P51681 whole entry, looked up): as the sequence (P51681 whole entry) above
# [13] = molecular target: C-C chemokine receptor type 5 (Macaca mulatta, UniProt P61813); test: Displacement of […] from recombinant rhesus macaque CCR5 expressed in Chem-1 cells by competitive radioligand binding assay; assay type: cell-based
# Summary of the method: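 Rhesus CCR5 Chem-1 membranes (3 μg) in HEPES buffer pH 7.4 with 0.2% BSA, 0.10 nM [125I]MIP-1α and six concentrations from 0.1 nM to 10 μM, 90 min at 25 °C. Nonspecific binding with 0.1 μM MIP-1β; filters counted. Ki by Cheng–Prusoff (KD 0.31 nM, historical value).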
# T1 sequence (P42866 whole entry): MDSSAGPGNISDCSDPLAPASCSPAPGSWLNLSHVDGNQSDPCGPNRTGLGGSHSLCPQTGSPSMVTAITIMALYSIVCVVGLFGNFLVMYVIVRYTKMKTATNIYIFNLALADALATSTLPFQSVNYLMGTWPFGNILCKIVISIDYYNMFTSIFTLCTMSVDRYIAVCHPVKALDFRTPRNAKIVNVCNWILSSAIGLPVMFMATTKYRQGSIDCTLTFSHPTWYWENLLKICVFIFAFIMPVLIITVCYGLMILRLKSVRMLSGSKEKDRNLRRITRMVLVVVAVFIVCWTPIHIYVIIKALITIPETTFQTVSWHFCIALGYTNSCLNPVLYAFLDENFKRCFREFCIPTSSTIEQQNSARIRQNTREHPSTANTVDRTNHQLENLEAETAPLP
# Chain of Mu-type opioid receptor (Mus musculus) (P42866 whole entry): as above
Structure (SMILES),IC50 (Mu-type opioid receptor [1]),Ki (Mu-type opioid receptor [2]),Emax [3],IC50 [4],CC50 at 144 h [5],Activity [8],other results
CC(C)c1nnc(CCNC(=O)COCC(=O)NCCCCCCCCCNC(=O)COCC(=O)N[C@@H]2CC[C@@]3(O)[C@H]4Cc5ccc(O)c6c5[C@@]3(CCN4CC3CC3)[C@H]2O6)n1C1C[C@H]2CC[C@@H](C1)N2CC[C@H](NC(=O)C1CCC(F)(F)CC1)c1ccccc1 (some centres not stated),74.4 nM,11.2 nM,4.27%,965 nM,–,–,–
CC(C)c1nnc(CCNC(=O)COCC(=O)NCCCCCNC(=O)COCC(=O)N[C@@H]2CC[C@@]3(O)[C@H]4Cc5ccc(O)c6c5[C@@]3(CCN4CC3CC3)[C@H]2O6)n1C1C[C@H]2CC[C@@H](C1)N2CC[C@H](NC(=O)C1CCC(F)(F)CC1)c1ccccc1 (some centres not stated),1100 nM,4.23 nM,19.4%,1260 nM,–,–,–
Cc1nnc(C(C)C)n1[C@@H]1C[C@H]2CC[C@@H](C1)N2CC[C@H](NC(=O)C1CCC(F)(F)CC1)c1ccccc1,–,–,–,–,> 500 nM,–,–
CC(C)c1nnc(CCNC(=O)COCC(=O)NCCCCCCCNC(=O)COCC(=O)N[C@@H]2CC[C@@]3(O)[C@H]4Cc5ccc(O)c6c5[C@@]3(CCN4CC3CC3)[C@H]2O6)n1C1C[C@H]2CC[C@@H](C1)N2CC[C@H](NC(=O)C1CCC(F)(F)CC1)c1ccccc1 (some centres not stated),50 nM,6.05 nM,–,57.5 nM,> 100000 nM,inactive,inhibition [6]: 55%; selectivity ratio [7]: > 1080; inhibition [9]: Dose-Dependent Effect; EC50 (Mu-type opioid receptor [10]): 36.3 nM; inhibition [11]: 22%; inhibition [12]: 69%
CNC(=O)COCC(=O)NCCCCCCCNC(=O)COCC(=O)NCCc1nnc(C(C)C)n1[C@@H]1C[C@H]2CC[C@@H](C1)N2CC[C@H](NC(=O)C1CCC(F)(F)CC1)c1ccccc1,–,–,–,–,–,inactive,Ki [13]: 41 nM
Cc1nnc(C(C)C)n1C1C[C@H]2CC[C@@H](C1)N2CC[C@H](NC(=O)C1CCC(F)(F)CC1)c1ccc(NC(=O)COCC(=O)NCCCCCCCNC(=O)COCC(=O)N[C@@H]2CC[C@@]3(O)[C@H]4Cc5ccc(O)c6c5[C@@]3(CCN4CC3CC3)[C@H]2O6)cc1 (some centres not stated),40 nM,51.8 nM,11.7%,126 nM,> 100000 nM,–,–
